Results filed as inconclusive are left out.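 Rule for the calls, unless noted: active = growth inhibition above 25% in both replicates, a cutoff set 3 SD above the mean; inconclusive = above 25% in only one replicate; inactive = the rest.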
Columns and labels:
[1] = S. cerevisiae growth inhibition in permissive medium (OD615), pilot counter-assay for S. cerevisiae lifespan shortening project, permissive growth control (AID 705); settings: OD615, 24 h, at 10 µM, stronger effect = higher value
In short: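 assay system = Saccharomyces cerevisiae strain carrying genetically modified DeaD replicative-lifespan system | medium = SC raffinose/galactose permissive medium | dosing = 10 µM single dose, 0.25% DMSO | schedule = 24 h compound exposure at 30 °C after 4 h pre-growth | measured by = OD at 615 nm | read-out basis = growth inhibition from lowered OD615 after 24 h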

[2] = S. cerevisiae growth inhibition in restrictive medium, OD615, pilot screen, restrictive growth control, yeast lifespan reduction project (AID 706;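 active = growth inhibition above a set limit, 3 SD over mean compound inhibition, in both replicates, cut at about 43% in these data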;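 note: modified DeaD lifespan yeast strain shifted to restrictive glucose medium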); settings: OD615, 48 h, at 10 µM, stronger effect = higher value
In short: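 Buffer or medium: CSMM-D glucose medium. Material: genetically modified Saccharomyces cerevisiae, DeaD replicative lifespan assay strain. Times: 48 h compound exposure at 30 °C. Measured by: optical density at 615 nm.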

[3] = doxorubicin toxicity protection in MRP-1 cells – H69AR cells, CellTiter-Glo, duplicate, MRP-1 activator project, pilot screen (AID 807;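 active = viability increase at or above a cutoff of the median across tested compounds plus 3 SD, cut at about 8.5% in these data, passing the limit was not always enough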;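 note: compound pretreatment 18-22 h then 72 h combined with doxorubicin; 0% = doxorubicin alone and 100% = vehicle without doxorubicin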); settings: H69AR viability with doxorubicin, CellTiter-Glo luminescence; at 10 µM; stronger effect = higher value
[4] = viability of HCT116 without oncogenic beta-catenin – human colon tumor cells, pilot screen (AID 823;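 active = cell viability at or below a set limit in both duplicate runs, the limit being the all-compound median minus 4 SD, cut at about 23% in these data, passing the limit was not always enough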;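 note: 0% = wells killed by 20 µM Hyamine and 100% = untreated DMSO cell wells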); settings: HCT116 beta-catenin knockout viability, CellTiter-Glo, 60 h; at 10 µM; stronger effect = lower value
[5] = viability of PTEN-null HCT116 cells – cell-based, HCT116 clonal line, CellTiter-Glo, pilot screen (AID 824;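 active = viability at or below 27.92% in each of two runs, the all-compound median minus 4 SD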;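 note: 0% = 20 µM Hyamine control and 100% = vehicle cell control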); settings: HCT116 PTEN-deleted viability, 60 h, at 10 µM, stronger effect = lower value
[6] = RAM pathway blockade in budding yeast – dse1pr::URA3 reporter, 5-FOA selection, pilot screen (AID 869;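 active = inhibition over a set limit, the all-compound mean plus 3 SD, in both replicate runs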;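 note: 0% = DMSO wells with no growth and 100% = 10 µM 1-NA-PP1 with full growth; RAM network block rescues cells from 5-FOA so hits raise OD615 growth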); settings: S. cerevisiae dse1pr::URA3 5-FOA growth, OD615, 2 d; at 10 µM; stronger effect = higher value; strain carries analog-sensitive mutant Cbk1 kinase
[7] = RAM signaling pathway blockade in yeast – S. cerevisiae, Pdr1DBD-CYC8 efflux-inhibited sensitized strain, primary screen (AID 1298;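 active = RAM network inhibition above 8.4% in each of two replicates, 3 SD over the compound average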;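 note: 0% = DMSO untreated cells without growth and 100% = 10 µM 1-NA-PP1 full growth; higher means more yeast growth rescued from 5-FOA killing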); settings: S. cerevisiae cbk1-as DSE1-URA3 strain, 5-FOA growth OD615, 2 d; at 50 µM; stronger effect = higher value

O=C(CSc1nc2c(c(=O)n1-c1ccc(F)cc1)SCC2)NCc1ccco1
inactive: growth inhibition [1] 8.53% | growth inhibition [2] 14.1% | viability increase [3] -2.1% | viability [4] 102% | viability [5] 103% | inhibition [6] 1.21% | RAM network inhibition [7] 7.3%

O=C(CSc1nnc(C2COc3ccccc3O2)o1)N1CCCCC1 (configuration not stated)
inactive: growth inhibition [1] -7.62% | growth inhibition [2] 2.56% | viability increase [3] -0.36% | viability [4] 98.7% | viability [5] 105% | inhibition [6] -0.035% | RAM network inhibition [7] 0.97%

CCCn1c(N2CCN(Cc3cccc(C)c3)CC2)nc2c1c(=O)[nH]c(=O)n2C
inactive: growth inhibition [1] 5.6% | growth inhibition [2] 2.15% | viability increase [3] -5.06% | viability [4] 89.3% | viability [5] 82.8% | inhibition [6] 1.34% | RAM network inhibition [7] 2.5%

COc1ccc(OCc2nnc(SCC(=O)O)n2N)cc1
inactive: growth inhibition [1] -6.54% | growth inhibition [2] 5.32% | viability increase [3] 1.25% | viability [4] 106% | viability [5] 94.8% | inhibition [6] 0.66% | RAM network inhibition [7] -2.27%

O=C(NCc1ccc(Cl)cc1)C1CCCN(S(=O)(=O)c2cnc[nH]2)C1 (configuration not stated)
inactive: growth inhibition [1] 1.47% | growth inhibition [2] -8.94% | viability increase [3] 1.36% | viability [4] 106% | viability [5] 92.4% | inhibition [6] 2.04% | RAM network inhibition [7] 1.09%

COC(=O)COC(=O)c1ccc(O)cc1
inactive: growth inhibition [1] 7.13% | growth inhibition [2] 4.2% | viability increase [3] -0.65% | viability [4] 99.5% | viability [5] 102% | inhibition [6] 2.5% | RAM network inhibition [7] 2.15%

COc1cc(C2C(C(=O)c3ccco3)=C(O)C(=O)N2Cc2cccnc2)cc(OC)c1OC (configuration not stated)
inactive: growth inhibition [1] 2.67% | growth inhibition [2] -4.03% | viability increase [3] -3.86% | viability [4] 102% | viability [5] 96.8% | inhibition [6] 1.64% | RAM network inhibition [7] 4.97%

CCCOC(=O)CC1C(=O)NCCN1Cc1ccc(F)cc1 (configuration not stated)
inactive: growth inhibition [1] -12.3% | growth inhibition [2] -6.77% | viability increase [3] -1.04% | viability [4] 104% | viability [5] 98.3% | inhibition [6] 2.83% | RAM network inhibition [7] 1.73%

CC(O)CSc1nc2c(c(=O)n(C)c(=O)n2C)n1CCCc1ccccc1 (configuration not stated)
inactive: growth inhibition [1] -7.62% | growth inhibition [2] -5.55% | viability increase [3] 0.66% | viability [4] 101% | viability [5] 96% | inhibition [6] 1.14% | RAM network inhibition [7] 5.17%

Cc1ccc(C)c(Cn2c(CN(C)Cc3ccccc3)nc3c2c(=O)n(C)c(=O)n3C)c1
inactive: growth inhibition [1] -0.27% | growth inhibition [2] -21.5% | viability increase [3] -6.57% | viability [4] 71.7% | viability [5] 61.5% | inhibition [6] 2.2% | RAM network inhibition [7] 2.51%

O=C(Nc1ccc(-c2nc3cccnc3s2)cc1)c1ccco1
inactive: growth inhibition [1] -4.68% | growth inhibition [2] 9.91% | viability increase [3] -3.43% | viability [4] 90% | viability [5] 80.4% | inhibition [6] 1.75% | RAM network inhibition [7] -1.95%

COCCN1C(=O)c2oc3ccccc3c(=O)c2C1c1ccc(OC)c(OC)c1 (configuration not stated)
inactive: growth inhibition [1] -24% | growth inhibition [2] -16.9% | viability increase [3] -1.75% | viability [4] 107% | viability [5] 95.1% | inhibition [6] 0.865% | RAM network inhibition [7] 4.46%

Cc1cc(N2CCN(C3CCCCC3)CC2)nc2cccc(O)c12
inactive: growth inhibition [1] -7.5% | growth inhibition [2] -31.3% | viability increase [3] -4% | viability [4] 61% | viability [5] 62.8% | inhibition [6] 2.71% | RAM network inhibition [7] 4.45%

CCCCn1c(=NC(=O)c2cccnc2)c(C(=O)OCC)cc2c(=O)n3ccccc3nc21
inactive: growth inhibition [1] -19.8% | growth inhibition [2] -15% | viability increase [3] -4.72% | viability [4] 84.2% | viability [5] 88.1% | inhibition [6] 0.685% | RAM network inhibition [7] 7.68%

CCOc1ccc(Cc2nnc(SCC(=O)c3ccc(OC)cc3)o2)cc1
inactive: growth inhibition [1] 1.71% | growth inhibition [2] 25.5% | viability increase [3] 0.28% | viability [4] 54.3% | viability [5] 70.3% | inhibition [6] 1.66% | RAM network inhibition [7] 11.3%

CCN1CCN(C(=O)C2CCN(Cc3nc(-c4ccc(Cl)cc4)oc3C)CC2)CC1
inactive: growth inhibition [1] -10.7% | growth inhibition [2] -25% | viability increase [3] -2.66% | viability [4] 85.8% | viability [5] 79.7% | inhibition [6] 2.88% | RAM network inhibition [7] 2.86%

O=C(CCCCn1c(=O)[nH]c2ccccc2c1=O)NCCc1c[nH]c2ccccc12
inactive: growth inhibition [1] -16.7% | growth inhibition [2] -25.8% | viability increase [3] -4.05% | viability [4] 93.5% | viability [5] 93.7% | inhibition [6] 0.945% | RAM network inhibition [7] 4.06%

CCOC(=O)N1CCC(N2CC34C=CC(O3)C(C(=O)Nc3ccc(F)cc3)C4C2=O)CC1 (configuration not stated)
inactive: growth inhibition [1] -4.45% | growth inhibition [2] -3.7% | viability increase [3] 1.43% | viability [4] 105% | viability [5] 101% | inhibition [6] 0.885% | RAM network inhibition [7] 6.68%

C=CCn1c(SCCOC)nc2c1c(=O)[nH]c(=O)n2C
inactive: growth inhibition [1] 2.12% | growth inhibition [2] 0.43% | viability increase [3] -2.47% | viability [4] 99% | viability [5] 95% | inhibition [6] 0.665% | RAM network inhibition [7] -0.26%

CCc1cccc(C)c1NC(=O)CN1C(=O)c2ccccc2S1(=O)=O
inactive: growth inhibition [1] -7.37% | growth inhibition [2] 1.46% | viability increase [3] -0.23% | viability [4] 98.3% | viability [5] 93.2% | inhibition [6] 0.955% | RAM network inhibition [7] 4.79%

CC(=O)Nc1ccc(S(=O)(=O)N2CCN(c3cc(C)ccc3C)CC2)cc1
inactive: growth inhibition [1] -14.3% | growth inhibition [2] -36% | viability increase [3] -0.32% | viability [4] 85.7% | viability [5] 79.3% | inhibition [6] 3.58% | RAM network inhibition [7] 0.1%

Cc1ccccc1-c1c(C)oc2cc(O)ccc2c1=O
inactive: growth inhibition [1] 1.68% | growth inhibition [2] -0.005% | viability increase [3] -4.28% | viability [4] 96.8% | viability [5] 92.2% | inhibition [6] 2.21% | RAM network inhibition [7] 2.67%

CCOc1ccc(N=CC2=C(O)CC(C)(C)CC2=O)cc1
inactive: growth inhibition [1] -18.6% | growth inhibition [2] -0.24% | viability increase [3] -0.38% | viability [4] 92% | viability [5] 103% | inhibition [6] 1.86% | RAM network inhibition [7] 1.77%

O=C(c1cnn(-c2ccccc2)c1-n1cccc1)N1CCN(C2CCCCC2)CC1
inactive: growth inhibition [1] -1.61% | growth inhibition [2] 5.93% | viability increase [3] -3.1% | viability [4] 94% | viability [5] 93.4% | inhibition [6] 1.35% | RAM network inhibition [7] 2.87%

CCOC(=O)C(C(=O)Nc1ccccc1)C1CCCCC1 (configuration not stated)
inactive: growth inhibition [1] -7.22% | growth inhibition [2] 1.79% | viability increase [3] -5.02% | viability [4] 86.1% | viability [5] 86.7% | inhibition [6] -0.18% | RAM network inhibition [7] 3.67%

CCN1C(=O)c2cccc3c(N)ccc1c23
inactive: growth inhibition [1] -0.755% | growth inhibition [2] -11% | viability increase [3] -5.55% | viability [4] 74.2% | viability [5] 68.3% | inhibition [6] 0% | RAM network inhibition [7] 1.92%

CC(=O)Nc1nnc(SCC(=O)NCCOc2ccccc2)s1
inactive: growth inhibition [1] -0.45% | growth inhibition [2] -7.88% | viability increase [3] -0.85% | viability [4] 98.9% | viability [5] 96.7% | inhibition [6] 0.52% | RAM network inhibition [7] 4.66%

COc1ccc(Cc2nnc(NC(=O)c3c(-c4ccccc4)noc3C)s2)cc1
inactive: growth inhibition [1] -14% | growth inhibition [2] -3.4% | viability increase [3] 0.94% | viability [4] 88.3% | viability [5] 85.2% | inhibition [6] 1.82% | RAM network inhibition [7] 5.46%

NC(=O)CSc1ncnc2c1oc1ccccc12
inactive: growth inhibition [1] -17.7% | growth inhibition [2] -9.65% | viability increase [3] -2.08% | viability [4] 99.5% | viability [5] 91.6% | inhibition [6] 0.41% | RAM network inhibition [7] 0.74%

CCCCN1C(=O)c2ccc(C(=O)Nc3c(N)n(CCCC)c(=O)n(C)c3=O)cc2C1=O
inactive: growth inhibition [1] -9.82% | growth inhibition [2] -6.89% | viability increase [3] -0.93% | viability [4] 103% | viability [5] 88.2% | inhibition [6] 0.865% | RAM network inhibition [7] 7.06%

NC(=O)C1CCN(CCCNC2CC(=O)N(Cc3ccc(N4CCCC4=O)cc3)C2=O)CC1 (configuration not stated)
inactive: growth inhibition [1] -14.8% | growth inhibition [2] -4.07% | viability increase [3] -0.01% | viability [4] 98.7% | viability [5] 98.7% | inhibition [6] 1.15% | RAM network inhibition [7] 5.68%

CCOC(=O)c1sc(/N=C/N(C)C)c(C(=O)OCC)c1C
inactive: growth inhibition [1] -5.24% | growth inhibition [2] 0.92% | viability increase [3] -3.82% | viability [4] 95.3% | viability [5] 90.4% | inhibition [6] 1.98% | RAM network inhibition [7] 7.56%

O=C(Cn1c(=O)oc2cc(S(=O)(=O)N3CCCCCC3)ccc21)NC1CCCCCCC1
inactive: growth inhibition [1] -9.87% | growth inhibition [2] -14.8% | viability increase [3] -7.86% | viability [4] 95.2% | viability [5] 88.5% | inhibition [6] 4.98% | RAM network inhibition [7] 10.5%

CC1CCCN(c2ncnc3c2cnn3-c2ccccc2)C1 (configuration not stated)
inactive: growth inhibition [1] -2.51% | growth inhibition [2] -4.29% | viability increase [3] -2.92% | viability [4] 77.5% | viability [5] 73.5% | inhibition [6] 0.15% | RAM network inhibition [7] 4.59%

Cc1ccccc1-c1nnc(-c2ccc(Cl)cc2)o1
inactive: growth inhibition [1] -18.7% | growth inhibition [2] -20.9% | viability increase [3] -6.28% | viability [4] 77.9% | viability [5] 64.8% | inhibition [6] 4.19% | RAM network inhibition [7] 6.89%

CCCCNC(=O)c1cc2c(-c3ccc(Cl)cc3)nn(C)c2s1
inactive: growth inhibition [1] 3.71% | growth inhibition [2] 6.75% | viability increase [3] -5.53% | viability [4] 89.9% | viability [5] 88.7% | inhibition [6] 3.1% | RAM network inhibition [7] 4.05%

From PubChem BioAssay
